Test results: ChEMBL document CHEMBL1122803, “Folate antagonists. 22. Antimalarial and antibacterial effects of 2,4-diamino-6-quinazolinesulfonamides” (1984)
In brackets after ≈: the same amount, converted by molar mass.

Key:
[1] = test system: Plasmodium berghei; test: Antimalarial activity as change in MST for drug-sensitive Plasmodium berghei infected mice (Mus musculus) at 80 mg/kg subcutaneous dose over 72 hr; assay type: functional
[2] = test system: Plasmodium berghei; test: Antimalarial activity as change in MST against drug-sensitive Plasmodium berghei infected mice (Mus musculus) at 160 mg/kg subcutaneous dose after 72 hr; assay type: functional
[3] = test system: Plasmodium berghei; test: Antimalarial activity as change in MST for drug-sensitive Plasmodium berghei infected mice (Mus musculus) after 72 hrs at 320 mg/kg subcutaneous dose; assay type: functional
[4] = test system: Plasmodium berghei; test: Antimalarial activity as change in MST against drug-sensitive Plasmodium berghei infected mice (Mus musculus) at 20 mg/kg subcutaneous dose after 72 hr; assay type: functional
[5] = test system: Plasmodium berghei; test: Antimalarial activity as change in MST for drug-sensitive Plasmodium berghei infected mice (Mus musculus) at 640 mg/kg subcutaneous dose over 72 hr; assay type: functional
[6] = test system: Plasmodium berghei; test: Antimalarial activity as change in MST for drug-sensitive Plasmodium berghei infected mice (Mus musculus) at 40 mg/kg subcutaneous dose over 72 hr; assay type: functional
[7] = test system: Plasmodium berghei; test: Antimalarial activity as change in MST for drug-sensitive Plasmodium berghei infected mice (Mus musculus) at 40 mg/kg subcutaneous dose over 72hr; assay type: functional
[8] = test system: Pseudomonas aeruginosa; test: Compound was tested in vitro against Pseudomonas aeruginosa 28, by gradient-plate test; assay type: functional
Procedure, shortened: (§1)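 Antibacterial testing in vitro by gradient-plate test. Read-out was the minimum inhibitory concentration, with values exceeding 25 reported as >25.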

[9] = test system: Shigella sonnei; test: Compound was tested in vitro against Shigella sonnei C-10, by gradient-plate test; assay type: functional; procedure, shortened: as §1
[10] = test system: Staphylococcus aureus; test: In vitro antibacterial activity against […] S 18713.; assay type: functional; procedure, shortened: as §1
[11] = test system: Staphylococcus aureus; test: In vitro antibacterial activity against […] U.C-76.; assay type: functional; procedure, shortened: as §1
[12] = test system: Plasmodium berghei; test: Antimalarial activity as change in MST against drug-sensitive Plasmodium berghei infected mice (Mus musculus) at 160 mg/kg subcutaneous dose after 72h; assay type: functional
[13] = test system: Enterococcus faecalis; test: In vitro antibacterial activity against Streptococcus faecalis MGH-2.; assay type: functional; procedure, shortened: as §1
[14] = test system: Escherichia coli; test: Compound was tested in vitro against Escherichia coli Vogel, by gradient-plate test; assay type: functional; procedure, shortened: as §1
[15] = test system: Shigella sonnei; test: In vitro antibacterial activity against Shigella sonnei C-10.; assay type: functional; procedure, shortened: as §1
[16] = test system: Mycobacterium tuberculosis; test: In vitro antibacterial activity against Mycobacterium tuberculosis H37Rv.; assay type: functional
Procedure, shortened: (§2)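 Mycobacterium tuberculosis tested in vitro by gradient-plate test; minimum inhibitory concentration reported.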

[17] = test system: Plasmodium berghei; test: Antimalarial activity as survivor numbers at day 60 against drug-sensitive Plasmodium berghei infected mice (Mus musculus) at 160 mg/kg subcutaneous dose after 72 hr; assay type: functional
Procedure, shortened: (§3)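 Mice infected with drug-sensitive P. berghei got one subcutaneous dose in sesame or peanut oil 72 h postinfection. Read-out is the number of mice alive at 60 days postinfection, termed "cured", without subinoculation to confirm parasitological cure. Groups of five per dose, or 10 where indicated.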

[18] = test system: Escherichia coli; test: Tested in vitro against Escherichia coli Vogel. by gradient-plate test; assay type: functional; procedure, shortened: as §1
[19] = test system: Plasmodium berghei; test: Antimalarial activity as change in MST against drug-sensitive Plasmodium berghei infected mice (Mus musculus) at 20 mg/kg subcutaneous dose after 72h; assay type: functional
[20] = test system: Pseudomonas aeruginosa; test: In vitro against Pseudomonas aeruginosa 28. by gradient-plate test; assay type: functional; procedure, shortened: as §1
[21] = test system: Plasmodium berghei; test: Antimalarial activity as survivor numbers at day 60 for drug-sensitive Plasmodium berghei infected mice (Mus musculus) at 640 mg/kg subcutaneous dose over 72 hr; assay type: functional; procedure, shortened: as §3
[22] = test system: Plasmodium berghei; test: Antimalarial activity as change in MST for drug-sensitive Plasmodium berghei infected mice (Mus musculus) at 80mg/kg subcutaneous dose over 72h; assay type: functional
[23] = test system: Plasmodium berghei; test: In vivo antimalarial activity against drug-sensitive Plasmodium berghei in mice (Mus musculus) after 320 mg/kg subcutaneous dose for 72 hrs as survivors 60 days post infection
[24] = test system: Plasmodium berghei; test: Antimalarial activity as survivor numbers at day 60 for drug-sensitive Plasmodium berghei infected mice (Mus musculus) at 320 mg/kg subcutaneous dose for 72 hr; assay type: functional; procedure, shortened: as §3
[25] = test system: Plasmodium berghei; test: Antimalarial activity as survivor numbers at day 60 for drug-sensitive Plasmodium berghei infected mice (Mus musculus) at 40 mg/kg over 72 hr; assay type: functional; procedure, shortened: as §3
[26] = test system: Plasmodium berghei; test: Antimalarial activity as toxic deaths 2-5 days post infection for drug-sensitive Plasmodium berghei infected mice (Mus musculus) at 640 mg/kg subcutaneous dose over 72 hr; assay type: functional
Procedure, shortened: (§4)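 P. berghei (drug-sensitive) infected mice dosed once subcutaneously 72 h postinfection, compound in sesame or peanut oil. Read-out is the count of deaths on days 2–5 after infection, attributed to drug toxicity. Five animals per dose level, or 10 where indicated.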

[27] = test system: Plasmodium berghei; test: Antimalarial activity as survivor numbers at day 60 for drug-sensitive Plasmodium berghei infected mice (Mus musculus) at 80 mg/kg subcutaneous dose over 72 hr; assay type: functional; procedure, shortened: as §3
[28] = test system: Plasmodium berghei; test: Antimalarial activity as toxic deaths 2-5 days post infection for drug-sensitive Plasmodium berghei infected mice (Mus musculus) at 320 mg/kg subcutaneous dose over 72 hrs; assay type: functional; procedure, shortened: as §4
[29] = test system: Plasmodium berghei; test: Antimalarial activity as survivor numbers at day 60 for drug-sensitive Plasmodium berghei infected mice (Mus musculus) at 320 mg/kg over 72 hr; assay type: functional; procedure, shortened: as §3
[30] = test system: Plasmodium berghei; test: Antimalarial activity as survivor numbers at day 60 for drug-sensitive Plasmodium berghei infected mice (Mus musculus) at 320 mg/kg subcutaneous dose over 72 hr; assay type: functional; procedure, shortened: as §3
[31] = test system: Plasmodium berghei; test: Antimalarial activity as survivor number at day 60 for drug-sensitive Plasmodium berghei infected mice (Mus musculus) at 640 mg/kg subcutaneous dose over 72 hr; assay type: functional; procedure, shortened: as §3
[32] = test system: Plasmodium berghei; test: Antimalarial activity as survivor numbers at day 60 against drug-sensitive Plasmodium berghei infected mice (Mus musculus) at 20 mg/kg subcutaneous dose after 72 hr; assay type: functional; procedure, shortened: as §3
[33] = test system: Plasmodium berghei; test: Antimalarial activity as toxic deaths 2-5 days post infection for drug-sensitive Plasmodium berghei infected mice (Mus musculus) at 320 mg/kg subcutaneous dose over 72 hr; assay type: functional; procedure, shortened: as §4
[34] = test system: Escherichia coli; test: Compound was tested in vitro against Escherichia coli Vogel. by gradient-plate test.; assay type: functional; procedure, shortened: as §1
[35] = test system: Mycobacterium tuberculosis; test: Compound was tested in vitro against Mycobacterium tuberculosis H37Rv. by gradient-plate test.; assay type: functional; procedure, shortened: as §2
[36] = test system: Staphylococcus aureus; test: Compound was tested in vitro against […] U.C-76. by gradient-plate test.; assay type: functional; procedure, shortened: as §1
[37] = test system: Staphylococcus aureus; test: Compound was tested in vitro against […] S 18713 by gradient-plate test.; assay type: functional; procedure, shortened: as §1
[38] = test system: Shigella sonnei; test: Compound was tested in vitro against Shigella sonnei C-10. by gradient-plate test.; assay type: functional; procedure, shortened: as §1
[39] = test system: Enterococcus faecalis; test: Compound was tested in vitro against Streptococcus faecalis MGH-2. by gradient-plate test.; assay type: functional; procedure, shortened: as §1
[40] = test system: Pseudomonas aeruginosa; test: Compound was tested in vitro against Pseudomonas aeruginosa 28. by gradient-plate test.; assay type: functional; procedure, shortened: as §1
[41] = test system: Plasmodium berghei; test: Antimalarial activity as survivor numbers at day 60 for drug-sensitive Plasmodium berghei infected mice (Mus musculus) at 40 mg/kg subcutaneous dose over 72 hr; assay type: functional; procedure, shortened: as §3
[42] = test system: Plasmodium berghei; test: Antimalarial activity as survivor number at day 60 against drug-sensitive Plasmodium berghei infected mice (Mus musculus) at 160 mg/kg subcutaneous dose after 72 hr; assay type: functional; procedure, shortened: as §3
[43] = test system: Plasmodium berghei; test: Antimalarial activity as survivor numbers at day 60 for drug-sensitive Plasmodium berghei infected mice (Mus musculus) at 320 mg/kg subcutaneous dose over 72 hrs; assay type: functional; procedure, shortened: as §3

CC1(C)N=C(N)N=C(N)N1c1ccc(Cl)cc1.Cl [CHLORCYCLOGUANIL HYDROCHLORIDE]
Delta MST [1]: 21.6 days
Delta MST [2]: 5 days
Delta MST [3]: 3 days
Delta MST [4]: 7.9 days
Delta MST [5]: 5 days
Delta MST [6]: 13.4 days

Nc1nc(N)c2cc(S(N)(=O)=O)ccc2n1
Delta MST [7]: 0.1 days
MIC [8]: > 25 µg/mL
MIC [9]: > 25 µg/mL
MIC [10]: > 25 µg/mL
MIC [11]: > 25 µg/mL
Delta MST [12]: 0.3 days
MIC [13]: > 25 µg/mL
Delta MST [5]: 0.3 days
MIC [14]: > 25 µg/mL

Nc1nc(N)c2cc(S(=O)(=O)N3CCOCC3)ccc2n1
Delta MST [7]: 4.7 days
MIC [10]: > 25 µg/mL
MIC [11]: 2 µg/mL (≈ 6.47 µM)
MIC [15]: > 25 µg/mL
MIC [16]: > 25 µg/mL
survivors at day 60 [17]: 10
MIC [13]: < 0.25 µg/mL
MIC [18]: > 25 µg/mL
Delta MST [19]: 1.7 days
MIC [20]: > 25 µg/mL
survivors at day 60 [21]: 10
Delta MST [22]: 14.5 days
survivors at day 60 [23]: 5

CCN(CC)S(=O)(=O)c1ccc2nc(N)nc(N)c2c1
Delta MST [24]: 5 days
Delta MST [12]: 9.4 days
Delta MST [19]: 0.7 days
Delta MST [5]: 5 days
Delta MST [6]: 3.3 days
Delta MST [22]: 4.3 days

Nc1nc(N)c2c(Cl)c(NCc3ccc(Cl)c(Cl)c3)ccc2n1
survivors at day 60 [25]: 5
survivors at day 60 [17]: 5
toxic deaths [26]: 5
survivors at day 60 [27]: 5
toxic deaths [28]: 5

CN(C)S(=O)(=O)c1ccc2nc(N)nc(N)c2c1
Delta MST [12]: 15.9 days
Delta MST [29]: 5 days
Delta MST [19]: 7.3 days
Delta MST [6]: 8.7 days
Delta MST [22]: 16.1 days

CCc1nc(N)nc(N)c1-c1ccc(Cl)cc1 [PYRIMETHAMINE]
survivors at day 60 [30]: 2
survivors at day 60 [31]: 1
survivors at day 60 [17]: 5
toxic deaths [26]: 2
survivors at day 60 [27]: 3
Delta MST [32]: 7.7 days
toxic deaths [33]: 3
Delta MST [6]: 1 days

Nc1nc(N)c2cc(S(=O)(=O)N3CCc4ccccc4C3)ccc2n1
MIC [34]: > 25 µg/mL
MIC [35]: > 25 µg/mL
Delta MST [1]: 0.7 days
MIC [36]: > 25 µg/mL
MIC [37]: > 25 µg/mL
Delta MST [2]: 0.7 days
MIC [38]: > 25 µg/mL
MIC [39]: > 25 µg/mL
MIC [40]: > 25 µg/mL
Delta MST [3]: 3.9 days
Delta MST [4]: 0.3 days
Delta MST [5]: 6.3 days
Delta MST [6]: 0.3 days

Nc1nc(N)c2cc(S(=O)(=O)c3ccc4ccccc4c3)ccc2n1
survivors at day 60 [27]: 5
survivors at day 60 [41]: 5
survivors at day 60 [42]: 5
survivors at day 60 [43]: 5
